The list is not random: actives were taken first. Their share in the collection is about 2%.
CAL PDZ FP-1: untagged CAL PDZ binding inhibitors, primary screen, biochemical, fluorescence polarization, HTS; 300,000 tested, 0.92% active; inhibition, % at 24.9 µM; purified CAL PDZ, TMR-peptide fluorescence polarization, 1 h; Golgi-associated PDZ and coiled-coil motif-containing protein (Homo sapiens), Q9HD26;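 active means mean inhibition of at least 30% with at least half of replicates also reaching 30%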;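 further: 0% = DMSO neutral control and 100% = excess unlabeled competitor peptide PRC23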
dFosB act: activators of delta FosB homodimer, primary screen, biochemical, fluorescence polarization, TAMRA-CDK5 oligo, single point; purified delta FosB; percent of positive-control signal above neutral wells; activation, % at 25 µM; 340,000 tested, 0.99% active;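 active means mean activation above about 17%, with every replicate also reaching it, limit read from the data, passing the limit was not always enough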
S100A4 inh HTS: inhibitors of S100A4-myosin IIA peptide binding, primary screen, biochemical, fluorescence polarization, TAMRA-MyoIIA peptide; 360,000 tested, 0.14% active; inhibition, % at 10.7 µM; Protein S100-A4 (Homo sapiens), P26447; AID 652163, 2013;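 active means mean inhibition of at least 70% across replicates, with every replicate also reaching that level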
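Test system – S100A4 monomer (human) · Compound – single-point compound testing · Schedule – 5 min incubation before reading · Probe or stimulus – TAMRA-labelled myosin IIA heavy-chain peptide probe, 5 nM · Benchmarks – neutral control DMSO, positive control TFP · Medium – Calcium-containing HEPES buffer, pH 7.2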
CDK5 inh: inhibitors of human CDK5/p35 kinase, primary screen, biochemical, single concentration. Cyclin-dependent kinase 5 (Homo sapiens) + Cyclin-dependent kinase 5 activator 1 (Homo …. Recombinant CDK5/p35, ADP-Glo luminescence, 60 min. inhibition, % at 10 µM. 330,000 tested, 0.01% active;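 active means highest replicate inhibition of at least 50% and at least 75% of replicates reaching 50%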;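 further: plate controls were DMSO neutral control for no effect and GW8510 at 10 µM for full effect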
Target sequence (Q00535 whole entry, looked up): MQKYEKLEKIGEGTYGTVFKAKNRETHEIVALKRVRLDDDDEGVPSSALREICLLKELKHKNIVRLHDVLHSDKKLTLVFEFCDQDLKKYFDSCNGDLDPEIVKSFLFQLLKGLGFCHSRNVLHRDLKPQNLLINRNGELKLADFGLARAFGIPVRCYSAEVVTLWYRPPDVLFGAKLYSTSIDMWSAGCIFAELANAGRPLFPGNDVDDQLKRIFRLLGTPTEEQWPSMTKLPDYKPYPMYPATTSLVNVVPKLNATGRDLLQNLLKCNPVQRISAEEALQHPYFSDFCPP
Target sequence (Q15078 whole entry, looked up): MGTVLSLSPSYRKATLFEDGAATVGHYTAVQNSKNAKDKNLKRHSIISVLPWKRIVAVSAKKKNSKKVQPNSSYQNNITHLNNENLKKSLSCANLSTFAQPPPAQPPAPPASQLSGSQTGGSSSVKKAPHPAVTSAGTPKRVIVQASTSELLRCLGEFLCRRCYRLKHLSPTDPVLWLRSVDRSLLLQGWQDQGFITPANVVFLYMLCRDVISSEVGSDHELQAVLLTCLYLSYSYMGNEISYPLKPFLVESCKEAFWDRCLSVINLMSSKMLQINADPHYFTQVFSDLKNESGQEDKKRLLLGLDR
Statin myotox sup: suppressors of statin myotoxicity in C2C12 myotubes, primary screen, cell-based, single point, plate reader. C2C12 myotubes + simvastatin, ATP luminescence, 48 h; scaled: DMSO 0, geranylgeraniol control 100. rescue of ATP level, % at 7.49 µM. 330,000 tested, 0.78% active;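 active means mean ATP rescue above about 67%, or every replicate alone reaching that limit, limit read from the data, passing the limit was not always enough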;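 further: myotubes were challenged with 10 µM simvastatin during compound exposure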
CAL PDZ FP-2: CAL PDZ peptide-binding inhibitors, primary screen, biochemical, fluorescence polarization, Cer-tagged CAL PDZ, HTS | inhibition, % at 20 µM | Golgi-associated PDZ and coiled-coil motif-containing protein (Homo sapiens), Q9HD26 | purified CAL PDZ, TMR-peptide fluorescence polarization, 1 h | 330,000 tested, 0.02% active;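 active means highest replicate inhibition of at least 40%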;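 further: plate controls were DMSO neutral control wells for no effect and unlabeled competitor peptide control wells for full effect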
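System: tagged CAL PDZ domain. Schedule: 1 h room-temperature incubation prior to read. Signal: fluorescence polarization (mP). Measure: percent inhibition from loss of millipolarization.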
* marks the source's active call; other numbers are inactive results; · = no result given; ! = repeats disagree.

SMILES	CAL PDZ FP-1	dFosB act	S100A4 inh HTS	CDK5 inh	Statin myotox sup	CAL PDZ FP-2
COc1ccccc1OCC(O)Cn1nc(C)cc1C (stereo unspecified)	74*	-2	·	2	-10	-1
CCOC(=O)c1ccc(S(=O)(=O)N2CCN(S(=O)(=O)CC)CC2)cc1	65*	-6	·	0	4	-2
COc1ccccc1CC(=O)Nc1ccc(NC(=O)c2cccs2)cc1	·	17*	-4	-3	-50	0
O=C1C=C(N(CCO)CCO)C2(CCCCC2)O1	·	2	·	-4	-2	0
C[C@@H]1CN([C@H](C)CO)C(=O)c2cc(NC(=O)Nc3cccc4ccccc34)ccc2O[C@@H]1CN(C)Cc1ccc(C(=O)Nc2ccccc2N)cc1	·	·	16	·	149*	·
CNc1nc(N)c([N+](=O)[O-])c(NCCO)n1	·	1	2	7	0	-1
Cc1cccc(-c2ccc([C@H]3[C@@H](CO)N4CCCCN(C(=O)c5ccc6c(c5)OCO6)C[C@@H]34)cc2)c1	·	·	-7	·	69*	·
COC(=O)[C@@H]1[C@@H](CO)[C@@H]2Cn3c(ccc(-c4ccccc4)c3=O)[C@@H]2N1C(=O)CC1CC1	·	·	76*	·	-51	·
C[C@@H]1CN([C@H](C)CO)C(=O)c2cc(NS(=O)(=O)c3ccc(Cl)cc3)ccc2O[C@@H]1CN(C)C(=O)Nc1ccccc1	·	·	2	·	82*	·
CCN(CC)C1=CC2=CC(=C(C#N)C#N)CCC2CC1 (stereo unspecified)	-4	-1	-1	-9	·	-2
CCOC(=O)CN1C(=O)/C(=C2\SC(=S)N(NC(=O)c3cccnc3)C2=O)c2ccccc21	-3	1	0	0	-22	-1
CCOC(=O)N1CCC(=NNc2nc3ccccc3s2)CC1	2	-11	0	2	·	1
COc1ccc(NC(=O)CSc2nccc(C)n2)cc1	1	-2	·	-1	113*	-1
COc1ccc(CCn2nc(C)c([N+](=O)[O-])c2C)cc1	38*	-1	-1	0	·	1
CC(=O)Nc1ccc(S(=O)(=O)Oc2ccc(/C=C3\SC(N)=NC3=O)cc2)cc1	1	130*	-1	-1	·	-1
O=C(C1CCC1)N1CCCCN2[C@H](CO)[C@@H](c3ccc(C#CC4CCCC4)cc3)[C@@H]2C1	·	·	9	·	·	·
CO[C@@H]1CC[C@H]2CCOc3c(C#N)cccc3C(=O)N(C)C[C@H](C)C(=O)N(C)C[C@H]1O2	·	·	122*	·	1	·
CCN(CC)S(=O)(=O)c1ccc(N2CCOCC2)c(NS(=O)(=O)c2cccs2)c1	-5	3	-1	-1	3	0
CC(=O)c1cccc(CN2CCN(Cc3ccc(C)cc3)C(CCO)C2)c1 (stereo unspecified)	-4	-8	-6	1	-13	0
COc1cccc(C(CC(=O)NCc2ccco2)NS(=O)(=O)c2ccc(C)cc2)c1OC (stereo unspecified)	-3	-5	·	0	100*	0
Cc1ccc(Cl)cc1NC(=O)CCNC(=O)N1CC(=O)Nc2ccccc21	·	-7	2	2	4	-1
CS(=O)(=O)c1cnc2c(-c3ccc(F)cc3)cnn2c1N	2	2	·	1	-6	1
COc1ccc(-c2cc(C3CC3)nc3sc(C#N)c(N)c23)cc1	-3	3	·	3	77*	-1
O=C(Cn1ncc2c([nH]c3ccccc32)c1=O)N1CCOCC1	39*	-3	1	1	-3	-1
C[C@H]1CN([C@@H](C)CO)C(=O)Cc2cc(NC(=O)CCC(F)(F)F)ccc2O[C@H]1CN(C)Cc1ccc(Oc2ccccc2)cc1	·	·	·	·	10	·
CCc1ccc(NC2=CC(=O)CC(c3ccco3)C2)cc1 (stereo unspecified)	50*	-3	·	1	-6	-1
